# Rows were chosen to be rich in hits. Some 1.7% of all compounds tested hit in one or more screens of this group.
# PP1 inh – PP1-alpha phosphatase inhibitors, primary screen, counter-screen for PP5 inhibitor project, biochemical, fluorescence, OMFP substrate, single point; purified PP1alpha; Serine/threonine-protein phosphatase PP1-alpha catalytic subunit (Homo sapiens), P62136; inhibition, % at 6.7 µM; hit rate 0.9% among 320,000;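 active = inhibition above the mean inhibition of all tested compounds plus 3 SD, computed separately for each screening campaign, cut at about 15% in these data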
# JMJD2C inh – inhibitors of GASC-1 histone demethylase, primary screen, biochemical, fluorescence, DELFIA europium; Lysine-specific demethylase 4C (Homo sapiens), Q9H3R0; GST-JMJD2C(1-420) H3K9me3 demethylation; inhibition, % at 2.35 µM; hit rate 0.069% among 330,000;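 active = more than half of a compound's replicate wells show inhibition beyond 50%, single wells judged on their own value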;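 note: signal counts dimethyl H3K9 product captured on neutravidin plate; 0% = median of DMSO wells and 100% = 0.3 times that DMSO median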
# PP5 inh – PP5 phosphatase inhibitors, primary screen, biochemical, fluorescence; purified PP5c, OMFP substrate fluorescence; inhibition, % at 6.7 µM; hit rate 0.18% among 320,000;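 active = inhibition above the campaign's mean inhibition across all tested compounds plus 3 SD, cut at about 9.5% in these data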;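 note: 0% = DMSO only and 100% = 100 µM cantharidin control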
# T cell HTS – modulators of CD8 T cell-vesicle binding, primary screen, mouse 2C CD8+ T cells, flow cytometry; 2C CD8+ T cell-vesicle binding; hits give low values; response (vesicle binding), % at 7 µM; hit rate 0.068% among 330,000; AID 2052, 2009;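 active = response, share of CD8 T cells binding vesicles, and their 90th percentile fluorescence all below set limits, cut at about 80% in these data, passing the limit was not always enough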;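 note: values below 100% mean blocked vesicle binding to the CD8+ T cells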
#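 Test system: purified 2C TCR transgenic mouse naive CD8+ T cells. Probe or stimulus: QL9-peptide-loaded Drosophila micro-vesicles bearing Ld, ICAM-1 and B7-1. Incubation: binding step 1.5 h, 37 °C, antibody labelling 20 min, ice. Measured by: flow cytometry of vesicle-bound cells.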
# m5-HT2A agonist – mouse Htr2a agonists via beta-arrestin recruitment, primary screen, cell-based, luminescence; 5-hydroxytryptamine receptor 2A (Mus musculus), P35363; CHO-K1 mHTR2A beta-arrestin complementation; percent of 30 µM serotonin response; activation, % at 7.6 µM; hit rate 0.66% among 360,000; AID 624169, 2012;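 active = activation above a run cutoff, the mean activation of all tested compounds plus 3 SD, cut at about 14% in these data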;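 note: 0% = plate median of compound wells and 100% = 30 µM serotonin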
# Target sequence (P35363 whole entry, looked up): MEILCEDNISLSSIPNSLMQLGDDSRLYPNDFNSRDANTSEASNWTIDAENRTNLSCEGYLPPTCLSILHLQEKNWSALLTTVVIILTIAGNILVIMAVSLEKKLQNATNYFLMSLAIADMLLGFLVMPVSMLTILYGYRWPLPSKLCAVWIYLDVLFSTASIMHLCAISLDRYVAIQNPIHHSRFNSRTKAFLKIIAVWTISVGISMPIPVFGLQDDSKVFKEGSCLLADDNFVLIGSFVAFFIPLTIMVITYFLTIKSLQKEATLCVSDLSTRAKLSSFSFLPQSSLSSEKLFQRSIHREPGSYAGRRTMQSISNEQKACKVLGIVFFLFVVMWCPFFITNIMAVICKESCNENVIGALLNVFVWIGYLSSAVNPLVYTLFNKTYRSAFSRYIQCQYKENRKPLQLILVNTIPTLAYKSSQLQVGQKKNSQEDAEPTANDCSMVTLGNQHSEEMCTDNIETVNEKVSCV
# PP1 confirm – PP1 phosphatase inhibitors, confirmation, biochemical, fluorescence, OMFP substrate, triplicate | inhibition, % at 6.7 µM | shares compounds with PP1 inh | hit rate 52% among 1,900 | purified PP1alpha;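 active = mean PP1 inhibition above a set limit taken from the earlier primary screen, cut at about 15% in these data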
# PP5 inh counter – PP5 phosphatase inhibition by PP1 hits, confirmation, counter-screen for PP1 inhibitor project, biochemical, fluorescence, triplicate; shares compounds with PP1 inh; purified PP5c, OMFP fluorescence; inhibition, % at 6.7 µM; hit rate 4% among 1,900;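 active = mean PP5 inhibition over triplicate wells above about 9.5% taken from the earlier PP1 screen, limit read from the data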
# Numbers without * were called inactive; i = inactive; x = no result given.
SMILES,PP1 inh,JMJD2C inh,PP5 inh,T cell HTS,m5-HT2A agonist,PP1 confirm,PP5 inh counter
CCN(CC)CCn1c(NC(=O)c2ccccc2O)nc2ccccc21,0,-8,1,310,-5,x,x
COc1cc([N+](=O)[O-])cc(/C=N/NC(=O)c2cc(C)nc3ccccc23)c1O,4,14,-1,314,-15,x,x
O=C(O)c1cc(-c2ccc(N3CCOCC3)cc2)nn1-c1ccccc1Cl,34*,6,-2,549,-3,38*,0
Cc1ccc(-c2ccc(SCC(=O)Nc3cc(C)on3)nn2)cc1,6,-2,0,282,6,x,x
COc1ccc(-c2c[n+]3c4n2CCCCC4=C(c2ccccc2)C3)cc1,18*,-1,0,345,0,-9,-3
O=C(Nc1ccc(N2CCCC2)cc1)c1ccc2ccccc2c1,21*,3,2,273,1,0,-5
CCCCCCCCC[n+]1cccc2c3ccccc3ccc21,19*,4,-4,278,7,-11,-2
COc1cc2c(cc1OC)C(C)N(C(=O)[C@@H](NC(=O)c1ccccc1)C(C)C)CC2 (some centres not stated),3,14,0,30,6,x,x
CCCCn1c(N)c(N(CCOC)C(=O)c2cccc(S(=O)(=O)N(CC)c3ccccc3)c2)c(=O)[nH]c1=O,-4,-5,-3,274,0,x,x
Cc1cc2c(cc(C(=O)OC(C)C(=O)NCc3ccc(F)cc3)n2C)o1 (configuration not stated),x,x,x,x,10,x,x
COc1cccc(NC(=O)COC(=O)c2c(NC(C)=O)sc(C)c2C)c1,18*,-3,1,440,6,21*,3
COc1ccc(OC)c(NC(=O)CSc2nnc(CCCO)n2-c2ccccc2)c1,21*,-4,0,302,7,-4,-2
O=C(COC(=O)CC1CCCC1)Nc1ccc(Br)cc1F,x,-2,x,290,10,x,x
O=C(O)[C@@H](c1ccccc1)N1Cc2ccccc2C1=O,24*,-11,3,624,4,35*,-5
N#C/C(=C/c1ccc(-c2ccc(S(N)(=O)=O)cc2)o1)c1nc2ccccc2s1,20*,5,-2,950,-4,22*,-7
Cc1noc(C)c1COC(=O)COc1ccc2c(C)cc(=O)oc2c1,19*,1,1,852,4,17*,-4
CCOc1ccc(S(=O)(=O)N(CC(=O)N/N=C/c2ccc(-c3ccc([N+](=O)[O-])cc3)o2)c2ccccc2)cc1,33*,24,2,141,5,35*,0
C(=C\c1ccccc1)/CN1CCN(C(CCc2ccccc2)c2nnnn2-c2ccc3c(c2)OCCO3)CC1 (configuration not stated),x,x,x,x,-4,x,x
COc1ccc(C2C3C=CCC(c4cccc(-c5ccc(C)cc5)c4)C3C(=O)N2Cc2ccccc2)cc1Cl (configuration not stated),18*,6,-1,574,1,0,-6
CCC(C)Sc1cccc(-c2nc3ccc(Cl)cn3c2NCc2ccccc2)c1 (configuration not stated),19*,1,5,944,5,5,3
C#CCOCCOCCOCCNc1nc(N2CCN(C(=O)CCCCCCCCCCNC(=O)[C@@H](CCSC)n3cc(CCO)nn3)CC2)nc(N2CCN(C(=O)CCCCCCCCCCNC(=O)[C@H](CCCN=C(N)N)n3cc(C[C@@H](C)CC)nn3)CC2)n1,49*,x,4,255,0,39*,4
COc1cc(NS(=O)(=O)c2ccc(Nc3nc(-c4ccccn4)cs3)cc2)nc(OC)n1,63*,16,7,167,5,71*,1
O=C(N[C@H](CO)Cc1ccccc1)[C@H]1O[C@@H](n2ccc(=O)[nH]c2=O)[C@H](O)[C@@H]1O,x,x,x,x,1,x,x
NC(=O)CC(NC(=O)Cc1ccc(Br)cc1)c1ccc(N2CCN(c3ccc(F)cc3)CC2)c([N+](=O)[O-])c1 (configuration not stated),18*,2,3,720,-5,15,0
CC(=O)C1=C(C)NC(SCSc2ccccc2)=C(C#N)C1c1cccnc1 (configuration not stated),4,-7,1,429,x,x,x
SMILES,PP1 inh,JMJD2C inh,PP5 inh,T cell HTS,m5-HT2A agonist,PP1 confirm,PP5 inh counter
Cn1nnnc1NCc1c(F)cccc1Cl,-2,-2,2,297,0,x,x
C[C@H](CO)N1C[C@H](C)[C@@H](CN(C)S(=O)(=O)c2cccs2)Oc2c(NC(=O)C3CC3)cccc2C1=O,x,-27,x,425,4,x,x
C[C@](N)(Cc1ccc(O)c(O)c1)C(=O)O,x,x,x,x,3,x,x
O=C(Nc1nnc(-c2cccs2)o1)c1cccc(C(F)(F)F)c1,20*,4,3,525,0,18*,1
COc1cc2c(cc1OC)C(c1ccc(O)cc1)NCC2 (configuration not stated),-4,5,1,147,-2,x,x
CC(Oc1ccccc1)C(=O)Nc1ccc(C(N)=O)cc1 (configuration not stated),-10,-15,3,611,-3,x,x
CCOc1ccc(OCC)c(NC(=O)CN2CCN(CC(=O)NC(C)C)CC2)c1,1,6,0,202,2,x,x
CCCCCCSc1cccc(-c2nc3ccccn3c2NCc2ccccc2)c1,x,-1,x,i,-5,x,x
CCCCn1c(SCC(=O)NCc2ccco2)nc2ccccc2c1=O,-2,0,-1,295,3,x,x
CCCCNC(=O)C(CC)(ONc1ccccc1C(F)(F)F)c1ccccc1OC (configuration not stated),3,2,1,291,1,x,x
CCOc1cc(/C=N/NC(N)=O)ccc1OC(=O)c1ccc(C)cc1,0,36,5,578,x,x,x
NC(N)=N/N=C/c1ccc(OCc2ccc(Cl)cc2)cc1,21*,2,1,169,-9,1,-4
Cc1ccc(Cl)cc1NC(=O)C1C2CCC(O2)C1C(=O)O (configuration not stated),52*,-6,56*,223,12,10,16*
Oc1ccc(C2C[C@H]3CC[C@@H]2C3)cc1O (some centres not stated),0,-1,3,125,-2,x,x

# Screens deposited in PubChem BioAssay by several laboratories.
